This is an account of results in paper PMC2193327 (The Journal of Experimental Medicine, 2001).

No end group written: not given here.

For orientation: IC50 means the concentration needed to halve the response being measured.

The experiment has as its target HLA-B*3501 (Homo sapiens, UniProt P01889, A329T/A93T/A95T/C349S/D201E/D98Y/E176V/E187L/E204Q/E69T/I218V/K202T/L119I/Q94N/R155S/R180L/S121R/S35A/S48A/T118I/V127L/V306I/V36M/Y140S/Y91F). The experiment is classed as binding. Put shortly: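 Human 721.221 cells expressing HLA-B*3501 were stripped of bound peptides with mild acid (pH 3.2). They were incubated overnight at 4°C with fluorescein-labelled reference peptide LPSC(FL)ADVEF (250 nM fixed) plus competitor peptides (>80% HPLC purity) from 50 to 0.09 μM. After washing, bound labelled peptide was measured by flow cytometry. IC50 (50% inhibition of reference binding) was taken from exponential regression curves.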
LAAVVGLSPGEQEY [LAAVVGLSPGEQEY] displayed an IC50 of 2.6 µM.
LGAVVGLSPGEQEY [LGAVVGLSPGEQEY] registered an IC50 of 17.4 µM. Compared with the last compound, the IC50 is about 6.7-fold higher.
`CC(C)C[C@H](NC(=O)CNC(=O)[C@@H](NC(=O)[C@@H](NC(=O)[C@H](C)NC(=O)[C@@H]1CCCN1C(=O)[C@@H](N)CC(C)C)C(C)C)C(C)C)C(=O)N[C@@H](CO)C(=O)N1CCC[C@H]1C(=O)NCC(=O)N[C@@H](CCC(=O)O)C(=O)N[C@@H](CCC(N)=O)C(=O)N[C@@H](CCC(=O)O)C(=O)N[C@@H](Cc1ccc(O)cc1)C(=O)O` [LPAVVGLSPGEQEY] had an IC50 of 3.1 µM. This IC50 lies about 5.6-fold lower than the previous one.
On to LAAVVGLSAGEQEY [LAAVVGLSAGEQEY], for which the IC50 amounted to 1.7 µM.
Compound LPAVVGLSAGEQEY [LPAVVGLSAGEQEY] yielded an IC50 of 1.1 µM. This IC50 is about 1.5-fold lower than that of the compound before.
LMAVVGLSPGEQEY [LMAVVGLSPGEQEY] yielded a 50% inhibitory concentration (IC50) of 6.5 µM.
Regarding “FPSDSWCYF [FPSDSWCYF, reference compound]”, the midpoint of inhibition, the IC50, lay at 4.1 µM.
In turn, LWAVVGLSPGEQEY [LWAVVGLSPGEQEY] had an IC50 of 4.7 µM.
As for APAVVGLSPGEQEY [APAVVGLSPGEQEY], the midpoint of inhibition, the IC50, lay at 2.8 µM.
Consider LPAVVGASPGEQEY [LPAVVGASPGEQEY], for which the IC50 is 1.3 µM.
